The values below come from paper PMC8796305 (ACS Central Science, 2022).

This data set in a line: Human plasma stability assay. Format: in vitro ADME. Conditions: 37 °C. An outline of the steps:
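Lyophilised human plasma reconstituted in sterile water, stored in aliquots at −80 °C, and thawed at room temperature (three aliquots per compound). Each aliquot spiked with test compound from a 2 mM DMSO stock; Angiotensin I as positive control. Incubated at 37 °C. Samples taken at […], quenched with water/acetonitrile, centrifuged (17 000g, 4 °C, 1 h), and supernatants concentrated.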

Take “Angiotensin I (DRVYIHPFHL; Angiotensin-1; UniProt P01019 25-34, looked up)”: the “Time to complete degradation in human plasma” value is recorded as not above 4 h.
